Consider one molecule from ChEMBL document CHEMBL4706553, “Discovery of potent small molecule PROTACs targeting mutant EGFR” (Eur J Med Chem, 2020).

Activity calls are given as the source filed them.

The subject of assay [1] is von Hippel-Lindau disease tumor suppressor/Epidermal growth factor receptor (Homo sapiens), P00533+P40337 [L858R,T790M]. Briefly: Protac activity at VHL/EGFR L858R/T790M mutant in human H1975 cells assessed as induction of degradation of EGFR by measuring reduction in EGFR phosphorylation at 100 nM incubated for 48 hrs by Western blot analysis. The settings on record: NCI-H1975. Type of assay: cell-based. The procedure, abridged:
(§1)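 HCC827 or H1975 cells treated at the stated concentrations for 48 h. Lysates probed by Western blot for EGFR, P-EGFR, Akt and P-Akt (each 1:1000); n = 2.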
(Immunoblotting shows a protein as a band on a membrane.)

The test system of assay [2] is von Hippel-Lindau disease tumor suppressor/Epidermal growth factor receptor (Homo sapiens), P00533+P40337 [UNDEFINED MUTATION]. Nature of the assay: Protac activity at VHL/EGFR del19 mutant in human HCC827 cells assessed as induction of EGFR degradation by measuring reduction in EGFR phosphorylation at 3 nM incubated for 48 hrs by Western blot analysis. Type of assay: cell-based. Summed up: as §1

Assay [3] has the same test system. Nature of the assay: Protac activity at VHL/EGFR del19 mutant in human HCC827 cells assessed as induction of EGFR degradation at 33 nM by Western blot analysis. Type of assay: cell-based. Particulars: time 12-72 hrs, TDE = time-dependent effect. Summed up: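 Time course in HCC827 cells at 33 nM, with protein harvested at each stated time point. EGFR^del19 detected by Western blot.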

Assay [4] has as its system von Hippel-Lindau disease tumor suppressor/Epidermal growth factor receptor (Homo sapiens), P00533+P40337 [L858R,T790M]. Briefly: Protac activity at VHL/EGFR L858R/T790M mutant in human H1975 cells assessed as induction of degradation of EGFR at 1 uM pretreated with autophagy inhibitor, chloroquine for 2 hrs followed by incubation with compound for 24 hrs by Western blot analysis. It counts as cell-based. Particulars: NCI-H1975. The procedure, abridged: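 H1975 cells pretreated with chloroquine for 2 h, then exposed to compound for 24 h. EGFR level by Western blot; n = 3.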

Assay [5] concerns HCC827. Briefly: Induction of apoptosis in human HCC827 cells assessed as apoptotic cells at 100 nM measured after 48 hrs by AnnexinV-FITC/propidium iodide staining based flow cytometry analysis relative to control. Type of assay: functional. The procedure, abridged:
(§2)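 To measure apoptosis, cells were seeded at 0.5–1 × 10⁶ per well, grown 24 h, then treated for 48 h. Collected cells were stained with an Annexin V-FITC apoptosis detection kit following its instructions, and apoptosis rate was read by flow cytometry. n = 2.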
On the technique in general: A flow cytometer gives signals particle by particle.

Assay [6] relates to HCC827. Nature of the assay: Induction of cell cycle arrest in human HCC827 cells assessed as accumulation at G1 phase at 10 to 100 nM measured after 48 hrs by propidium iodide staining based flow cytometry analysis. It counts as functional. Particulars: dose 10-100 nM. The procedure, abridged: (§3)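 Cell cycle: cells were seeded at 0.5–1 × 10⁶ per well for 24 h, then treated 48 h. They were collected and washed twice in PBS, stained with PI/RNase at 37 °C for 15 min, and analysed by flow cytometry. n = 2.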

The subject of assay [7] is HepG2. Briefly: Antiproliferative activity against human HepG2 cells expressing VEGFR2 assessed as cell growth inhibition measured after 72 hrs by MTT assay. Particulars: HepG2, 72 h. Type of assay: functional, cell-based. The procedure, abridged:
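Cells were seeded at 3000–8000/well and allowed 24 h, then exposed to serial compound concentrations for 72 h. MTT (5 mg/mL stock in PBS) was added for 4 h, supernatant removed and DMSO added. IC50, defined as 50% growth inhibition, was derived by nonlinear regression (log inhibitor vs response).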

Assay [8] has as its target von Hippel-Lindau disease tumor suppressor/Epidermal growth factor receptor (Homo sapiens, UniProt P00533+P40337). Nature of the assay: Protac activity at VHL/EGFR in human A431 cells assessed as induction of degradation of EGFR at 0.1 to 3.3 uM incubated for 48 hrs by Western blot analysis. It counts as cell-based. Particulars: A-431, dose 0.1-3.3 µM.
The test system of assay [9] is von Hippel-Lindau disease tumor suppressor/Epidermal growth factor receptor (Homo sapiens), P00533+P40337 [UNDEFINED MUTATION]. Briefly: Protac activity at VHL/EGFR del19 mutant in human HCC827 cells assessed as induction of EGFR degradation at 33 nM measured after 24 hrs by Western blot analysis. Type of assay: cell-based. Summed up: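 HCC827 cells seeded at 0.5–1 × 10⁶ per well, grown 24 h, then treated at the stated concentrations for 24 h. EGFR^del19 level by Western blot with anti-EGFR antibody and β-actin loading control.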

Assay [10] addresses von Hippel-Lindau disease tumor suppressor/Epidermal growth factor receptor (Homo sapiens, UniProt P00533+P40337, T790M/L858R). Nature of the assay: Protac activity at VHL/EGFR L858R/T790M mutant in human H1975 cells assessed as induction of degradation of EGFR incubated for 48 hrs by Western blot analysis. Particulars: nci-h1975. It counts as cell-based. Summed up: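 H1975 cells exposed to the stated concentrations for 48 h. EGFR by Western blot; n = 3. DC₅₀ by nonlinear regression, log(inhibitor) vs response.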

Assay [11] deals with von Hippel-Lindau disease tumor suppressor/Epidermal growth factor receptor (Homo sapiens), P00533+P40337 [L858R,T790M]. Briefly: Protac activity at VHL/EGFR L858R/T790M mutant in human H1975 cells assessed as induction of degradation of EGFR at 0.33 to 1 uM incubated for 24 hrs by Western blot analysis. It counts as cell-based. The settings on record: NCI-H1975, dose 0.33-1 µM. Summed up: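 H1975 cells, after 24 h seeding, treated at the stated concentrations for 24 h. EGFR by Western blot with β-actin loading control.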

Assay [12] has as its system von Hippel-Lindau disease tumor suppressor/Epidermal growth factor receptor (Homo sapiens), P00533+P40337 [UNDEFINED MUTATION]. Briefly: Protac activity at VHL/EGFR del19 mutant in human HCC827 cells assessed as induction of EGFR degradation at 0.033 uM pretreated with EGFR inhibitor, F for 2 hrs followed by incubation with compound for 24 hrs by Western blot analysis. It counts as cell-based.

For assay [13] the test system is unchanged. Nature of the assay: Protac activity at VHL/EGFR del19 mutant in human HCC827 cells assessed as induction of EGFR degradation at 0.033 uM pretreated with VHL ligand, VHL-L for 2 hrs followed by incubation with compound for 24 hrs by Western blot analysis. Type of assay: cell-based.
The test system of assay [14] is NCI-H1975. Briefly: Induction of apoptosis in human NCI-H1975 cells at 333 to 1000 nM measured after 48 hrs by AnnexinV-FITC/propidium iodide staining based flow cytometry analysis. Type of assay: functional, cell-based. The settings on record: dose 333-1000 nM. Summed up: as §2
Assay [15] has as its system von Hippel-Lindau disease tumor suppressor/Epidermal growth factor receptor (Homo sapiens), P00533+P40337 [UNDEFINED MUTATION]. Nature of the assay: Protac activity at VHL/EGFR del19 mutant in human HCC827 cells assessed as induction of EGFR degradation at 0.1 to 0.3 nM precultured in medium without FBS followed by incubation with compound for 16 hrs by Western blot analysis. The settings on record: dose 0.1-0.3 nM. Type of assay: cell-based. Summed up:
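HCC827 or H1975 cells precultured 8 h in medium with or without FBS, then treated at the stated concentrations for 16 h. EGFR protein by Western blot; n = 3.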

For assay [16] the test system is unchanged. Briefly: Protac activity at VHL/EGFR del19 mutant in human HCC827 cells assessed as induction of EGFR degradation at 0.033 uM pretreated with VHL ligand, VHL-Ac for 2 hrs followed by incubation with compound for 24 hrs by Western blot analysis. It counts as cell-based.
For assay [17], the system named is von Hippel-Lindau disease tumor suppressor/Epidermal growth factor receptor (Homo sapiens), P00533+P40337 [L858R,T790M]. Nature of the assay: Protac activity at VHL/EGFR L858R/T790M mutant in human H1975 cells assessed as induction of degradation of EGFR at 0.1 uM pretreated with mTOR inhibitor, rapamycin for 8 hrs followed by incubation with compound for 16 hrs by Western blot analysis. Type of assay: cell-based. Particulars: NCI-H1975. Summed up: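 H1975 cells given rapamycin at the stated concentrations for 8 h, then compound for 16 h. EGFR by Western blot; n = 3.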

The subject of assay [18] is NCI-H1975. Nature of the assay: Induction of cell cycle arrest in human NCI-H1975 cells assessed as accumulation at G1 phase measured at 333 to 1000 nM measured after 48 hrs by propidium iodide staining based flow cytometry analysis. Type of assay: functional. Particulars: dose 333-1000 nM. Summed up: as §3
Assay [19] concerns NCI-H1975. Nature of the assay: Effect on Akt protein expression in human H1975 cells at 0.1 to 1 uM incubated for 48 hrs by Western blot analysis. Type of assay: functional, cell-based. Particulars: dose 0.1-1 µM.

Usually IC50 stands for the concentration that gives 50% inhibition. As usually defined, the DC50 is the concentration giving 50% degradation. On to `Cc1ncsc1-c1ccc(CNC(=O)[C@@H]2C[C@@H](O)CN2C(=O)[C@@H](NC(=O)CCCCCCN2CCN(c3ccc(Nc4ncc5nc(Nc6ccccc6)n(C6CCCC6)c5n4)cc3)CC2)C(C)(C)C)cc1`, for which the outcome in [1], in assay [2], in assay [6], in [9], in assay [11] and in assay [13] was Active. In addition, the result in [15], in assay [17] and in assay [18] was Active. Moreover, the Activity result is “Tde” in assay [3] and 44.8% in assay [5]. The outcome in assay [4], in assay [8], in assay [12], in assay [14], in assay [16] and in assay [19] was inactive. Also, the concentration for half-maximal inhibition (IC50) in assay [7] was above 5000 nM. Also, the DC50 in assay [10] came out at 126 nM.
